Data on two molecules can be found in ChEMBL document CHEMBL1240333, “Surveying polypeptide and protein domain conformation and association with FlAsH and ReAsH” (Nat Chem Biol, 2007).

The nature of assay [1]: Binding affinity to avian pancreatic polypeptide F24P mutant. The gist of the method: (§1)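 Fluorescence titration: 25 nM FlAsH or ReAsH titrated with increasing synthetic peptide or protein domain in 100 mM Tris-HCl pH 7.8 with 3.5 mM TCEP, 1 mM EDT, 1 mM EDTA. Emission read at 530 ± 12.5 nm (FlAsH) or 630 ± 17.5 nm (ReAsH) after reaching equilibrium, tracked over time. Apparent Kd taken from intensity versus concentration. Points are means of ≥3 independent titrations ± s.d.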

Assay [2] has as its system HeLa. The experiment in a line: Binding affinity to eGFP-tagged avian pancreatic polypeptide F24P mutant expressed in human HeLa cells at 100 uM after 30 mins by FRET assay. Format: cell-based.
The test system of assay [3] is HeLa. The experiment in a line: Binding affinity to eGFP-tagged avian pancreatic polypeptide F24P mutant expressed in human HeLa cells at 500 nM after 10 hrs by FRET assay. Format: cell-based.
Assay [4] has as its system HeLa. The experiment in a line: Binding affinity to eGFP-tagged avian pancreatic polypeptide F24P mutant expressed in human HeLa cells by flow cytometry. Format: cell-based. The gist of the method: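 Live HeLa cells transiently expressing eGFP fusions (aPP C-terminal or GCN4 N-terminal to eGFP) or eGFP alone. Stained 30 min with 500 nM ReAsH-EDT2 plus 100 μM EDT in phenol red-free, serum-free DMEM with 2 mM L-glutamine. PBS wash, then 0.75 mM BAL 30 min. Cells trypsinized and run by flow cytometry: eGFP 488 nm laser, 530 ± 15 nm; ReAsH 568 nm laser, 610 ± 10 nm. Mean ReAsH intensity plotted per log unit of eGFP.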

A short description of assay [5]: Binding affinity to alpha helix of avian pancreatic polypeptide F24P mutant by circular dichroism spectroscopy. The gist of the method:
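CD spectra recorded at 25 °C in 10 mM sodium phosphate pH 7.0 with no competing dithiols. Protein at 10 μM (aPP, Zip4) or 20 μM (GCN4, Jun); unmodified peptides and their FlAsH complexes. Three wavelength scans at 50 nm min-1 averaged, buffer-only background subtracted.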

The target of assay [6] is T1, Transcription factor Jun (Homo sapiens, UniProt P05412). In words: Binding affinity to wild type c-Jun homodimer by circular dichroism spectroscopy.
T1 sequence (P05412 whole entry): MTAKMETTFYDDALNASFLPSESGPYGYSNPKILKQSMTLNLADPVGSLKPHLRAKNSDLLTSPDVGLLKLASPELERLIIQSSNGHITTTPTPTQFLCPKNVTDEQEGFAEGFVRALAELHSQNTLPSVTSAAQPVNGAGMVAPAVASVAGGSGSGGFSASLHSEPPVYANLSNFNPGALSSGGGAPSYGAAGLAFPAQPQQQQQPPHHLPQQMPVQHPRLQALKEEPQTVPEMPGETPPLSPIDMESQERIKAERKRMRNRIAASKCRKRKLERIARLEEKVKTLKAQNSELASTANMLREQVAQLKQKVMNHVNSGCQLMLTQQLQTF
In assay [7] the target is T1, Transcription factor Jun. In words: Binding affinity to wild-type c-Jun homodimer at by circular dichroism spectroscopy. On the technique in general: Circular dichroism is the unequal absorption of left and right circularly polarised light.
The target of assay [8] is T1, Transcription factor Jun. The experiment in a line: Binding affinity to c-Jun homodimer containing bipartite tetracysteine motif at 25 nM. The gist of the method:
as §1

In assay [9] the target is T1, Transcription factor Jun. In words: Binding affinity to c-Jun homodimer containing bipartite tetracysteine motif at 100 nM.

pKd: −log10 of the molar value. Several values for one entry are separate records, joined by “and”; a condition that tells them apart may be missing. Equal values may be shown once. Activity calls are given as the source filed them. The rule behind the calls is not given here. Peptide text beside a SMILES is read from it.

Turning to `CC[C@H](C)[C@H](NC(=O)[C@H](CC(C)C)NC(=O)[C@H](CC(=O)O)NC(=O)[C@H](CCC(=O)O)NC(=O)[C@@H](NC(=O)[C@@H]1CCCN1C(=O)[C@H](C)NC(=O)[C@H](CC(=O)O)NC(=O)[C@H](CC(=O)O)NC(=O)CNC(=O)[C@@H]1CCCN1C(=O)[C@H](Cc1ccc(O)cc1)NC(=O)[C@@H](NC(=O)[C@@H]1CCCN1C(=O)[C@H](CCC(N)=O)NC(=O)[C@H](CO)NC(=O)[C@@H]1CCCN1C(=O)[C@H](CS)NC(=O)[C@H](CS)NC(=O)[C@H](CC(N)=O)NC(=O)[C@H](CC(C)C)NC(=O)[C@H](Cc1ccccc1)NC(C)=O)[C@H](C)O)C(C)C)C(=O)N[C@@H](CCCNC(=N)N)C(=O)N1CCC[C@H]1C(=O)N[C@@H](Cc1ccc(O)cc1)C(=O)N[C@@H](CC(=O)O)C(=O)N[C@@H](CC(N)=O)C(=O)N[C@@H](CC(C)C)C(=O)N[C@@H](CCC(N)=O)C(=O)N[C@@H](CCC(N)=O)C(=O)N[C@@H](Cc1ccc(O)cc1)C(=O)N[C@@H](CC(C)C)C(=O)N[C@@H](CC(N)=O)C(=O)N[C@H](C(=O)N[C@@H](CS)C(=O)N[C@@H](CS)C(=O)N[C@@H](CCSC)C(=O)N[C@@H](CCC(=O)O)C(=O)N1CCC[C@H]1C(N)=O)C(C)C`, the Kapp in assay [1] was 27 µM and 22 µM. For the same molecule, the outcome in the assay with HeLa [2] and in the assay with HeLa [4] was Active. The outcome (with HeLa [3]; in assay [5]) was inactive.

Usually pKd stands for −log10 of the Kd, conventionally taken in molar units. As for `CC[C@H](C)[C@H](NC(=O)[C@H](CCCNC(=N)N)NC(=O)[C@H](Cc1c[nH]c2ccccc12)NC(C)=O)C(=O)N[C@@H](C)C(=O)N[C@@H](CCCNC(=N)N)C(=O)N[C@@H](CC(C)C)C(=O)N[C@@H](CCC(=O)O)C(=O)N[C@@H](CCC(=O)O)C(=O)N[C@@H](CCCCN)C(=O)N[C@H](C(=O)N[C@@H](CCCCN)C(=O)N[C@H](C(=O)N[C@@H](CC(C)C)C(=O)N[C@@H](CCCCN)C(=O)N[C@@H](C)C(=O)N[C@@H](CCC(N)=O)C(=O)N[C@@H](CC(N)=O)C(=O)N[C@@H](CO)C(=O)N[C@@H](CCC(=O)O)C(=O)N[C@@H](CC(C)C)C(=O)N[C@@H](C)C(=O)N[C@@H](CO)C(=O)N[C@H](C(=O)N[C@@H](C)C(=O)N[C@@H](CC(N)=O)C(=O)N[C@@H](CCSC)C(=O)N[C@@H](CC(C)C)C(=O)N[C@@H](CCCNC(=N)N)C(=O)N[C@@H](CCC(=O)O)C(=O)N[C@@H](CCC(N)=O)C(=O)N[C@H](C(=O)N[C@@H](C)C(=O)N[C@@H](CCC(N)=O)C(=O)N[C@@H](CC(C)C)C(=O)N[C@@H](CCCCN)C(=O)N[C@@H](CCC(N)=O)C(=O)N[C@@H](CCCCN)C(=O)N[C@H](C(=O)N[C@@H](CS)C(=O)N[C@@H](CS)C(N)=O)C(C)C)C(C)C)[C@@H](C)O)[C@@H](C)O)C(C)C` (Ac-WRIARLEEKVKTLKAQNSELASTANMLREQVAQLKQKVCC-NH2), the result on Transcription factor Jun [6] was inactive. In addition, the pKd on Transcription factor Jun [7] was 5.00. The result at Transcription factor Jun [8] and on Transcription factor Jun [9] was Active.
